In ChEMBL document CHEMBL4152390, “Discovery of the First-in-Class Dual Histone Deacetylase-Proteasome Inhibitor” (J Med Chem, 2018):
Active and inactive are the calls of the source. The rule behind the calls is not given here.

Legend:
[1] = Cytotoxicity against human BCP-ALL cells derived from patient 4 after 72 hrs by CellTiter-Glo luminescent cell viability assay; assay type: functional, cell-based
SUP-B15 [2] = experiment: Inhibition of HDAC6/chymotrypsin-like activity of 20S proteasome in imatinib-resistant human SUP-B15 cells assessed as increase in cleaved PARP expression at 0.1 to 10 uM after 24 hrs by immunoblot assay; assay type: cell-based
Method in brief: (§1)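 Cells exposed for 24 h at indicated concentrations; lysates immunoblotted for acetyl-α-tubulin, acetyl-histone H3, PARP, with GAPDH as loading control.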

SEM cells [3] = experiment: Inhibition of HDAC6/chymotrypsin-like activity of 20S proteasome in human SEM cells assessed as increase in LC3B protein expression at 0.1 to 10 uM after 18 hrs by Western blot assay; assay type: cell-based
Method in brief: (§2)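 Cells treated 18 h at indicated concentrations; lysates analysed by western blot for heat shock (Grp94, HSP70, HSP40, HSP27), UPR (BIP, ATF4, ATF6, pJNK) and autophagy (LC3B, p62) proteins.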

SEM cells [4] = experiment: Induction of early differentiation of human SEM cells assessed as increase in CD11b expression at IC50 to 2 times IC50 after 72 hrs by FACS analysis; assay type: functional, cell-based
Method in brief: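 Surface CD11b and CD14 measured by FACS using fluorochrome-coupled monoclonal antibodies with matched isotype controls, after treatment in liquid medium.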

Histone deacetylase 2 = Histone deacetylase 2 (Homo sapiens, UniProt Q92769); experiment: Inhibition of C-terminal GST-tagged recombinant human HDAC2 expressed in baculovirus infected insect cells using RHKK(Ac)AMC as substrate by fluorescence-based assay
SUP-B15 [5] = experiment: Cytotoxicity against imatinib-resistant human SUP-B15 cells after 72 hrs by CellTiter-Glo luminescent cell viability assay; assay type: functional, cell-based; conditions: SUP-B15, 72 h
[6] = Cytotoxicity against human BCP-ALL cells derived from patient 1 after 72 hrs by CellTiter-Glo luminescent cell viability assay; assay type: functional, cell-based
[7] = target: T1, Protein deacetylase HDAC6 (Homo sapiens) (UniProt Q9UBN7); experiment: Inhibition of HDAC6 in human HL60 cells assessed as increase in acetyl-histone H3 expression at 0.1 to 10 uM after 24 hrs by immunoblot assay; assay type: cell-based; method in brief: as §1
T1 sequence (whole entry): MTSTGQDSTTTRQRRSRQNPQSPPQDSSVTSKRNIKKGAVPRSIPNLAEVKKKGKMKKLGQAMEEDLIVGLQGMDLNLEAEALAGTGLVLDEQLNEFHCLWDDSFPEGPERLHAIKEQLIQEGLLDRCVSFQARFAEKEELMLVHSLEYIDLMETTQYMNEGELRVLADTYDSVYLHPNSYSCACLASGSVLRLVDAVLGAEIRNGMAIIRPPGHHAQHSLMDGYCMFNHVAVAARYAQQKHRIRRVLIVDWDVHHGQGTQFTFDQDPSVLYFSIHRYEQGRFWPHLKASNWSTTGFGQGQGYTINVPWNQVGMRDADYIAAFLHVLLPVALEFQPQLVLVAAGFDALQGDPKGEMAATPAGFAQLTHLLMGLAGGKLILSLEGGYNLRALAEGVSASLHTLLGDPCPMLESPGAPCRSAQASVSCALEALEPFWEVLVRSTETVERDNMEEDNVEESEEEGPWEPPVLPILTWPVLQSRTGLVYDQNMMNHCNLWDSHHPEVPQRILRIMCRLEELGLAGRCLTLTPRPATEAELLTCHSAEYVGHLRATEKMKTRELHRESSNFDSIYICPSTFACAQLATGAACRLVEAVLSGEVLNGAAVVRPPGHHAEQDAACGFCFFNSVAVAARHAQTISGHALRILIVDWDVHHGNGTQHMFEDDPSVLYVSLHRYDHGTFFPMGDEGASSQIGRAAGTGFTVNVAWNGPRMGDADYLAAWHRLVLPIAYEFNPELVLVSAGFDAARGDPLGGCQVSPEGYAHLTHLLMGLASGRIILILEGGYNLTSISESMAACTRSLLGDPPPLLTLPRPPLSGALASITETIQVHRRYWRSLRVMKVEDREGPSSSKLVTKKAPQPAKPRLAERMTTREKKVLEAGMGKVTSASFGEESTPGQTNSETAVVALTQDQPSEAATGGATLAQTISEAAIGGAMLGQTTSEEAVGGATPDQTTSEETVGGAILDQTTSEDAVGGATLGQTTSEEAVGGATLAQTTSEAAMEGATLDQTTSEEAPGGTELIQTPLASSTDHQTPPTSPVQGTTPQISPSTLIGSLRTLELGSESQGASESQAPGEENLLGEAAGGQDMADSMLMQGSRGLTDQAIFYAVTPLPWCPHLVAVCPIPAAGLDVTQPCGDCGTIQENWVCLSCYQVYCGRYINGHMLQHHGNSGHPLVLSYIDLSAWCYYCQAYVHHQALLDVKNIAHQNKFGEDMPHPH

[8] = Cytotoxicity against human BCP-ALL cells derived from patient 2 after 72 hrs by CellTiter-Glo luminescent cell viability assay; assay type: functional, cell-based
Method in brief: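 Compounds dispensed digitally at increasing concentrations, 50 nM–25 μM; viability read by CellTiter-Glo luminescence after 72 h. Raw data normalized to controls, IC50 from sigmoid dose curve by non-linear regression. Patient samples: primary cells from newly diagnosed or relapsed patients, cultured in stem cell expansion or mononuclear cell medium.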

SEM cells [9] = experiment: Inhibition of HDAC6/chymotrypsin-like activity of 20S proteasome in human SEM cells assessed as increase in phosphorylated JNK protein expression at 0.1 to 10 uM after 18 hrs by Western blot assay; assay type: cell-based; method in brief: as §2
[10] = target: T2, Proteasome Macropain subunit MB1 (Homo sapiens, UniProt P28074); experiment: Inhibition of chymotrypsin-like activity of 20S proteasome in human SEM cells using Suc-LLVY aminoluciferin as substrate after 2 hrs by proteasome-Glo assay; assay type: cell-based
T2 sequence (P28074 whole entry): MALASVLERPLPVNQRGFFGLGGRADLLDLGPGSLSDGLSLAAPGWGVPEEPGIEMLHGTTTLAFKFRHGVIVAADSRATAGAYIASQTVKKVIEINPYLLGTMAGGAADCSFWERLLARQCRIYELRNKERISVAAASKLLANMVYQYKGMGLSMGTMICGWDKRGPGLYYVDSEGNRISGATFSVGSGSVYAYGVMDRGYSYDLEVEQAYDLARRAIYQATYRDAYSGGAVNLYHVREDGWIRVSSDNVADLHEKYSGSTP

[11] = target: T3, Protein deacetylase HDAC6 (Homo sapiens, UniProt Q9UBN7); experiment: Inhibition of N-terminal GST-tagged recombinant human HDAC6 expressed in baculovirus infected insect cells using RHKK(Ac)AMC as substrate by fluorescence-based assay
T3 sequence (Q9UBN7 whole entry): T1 sequence (whole entry)

[12] = target: Proteasome Macropain subunit (Homo sapiens) (UniProt P49721); experiment: Inhibition of trypsin-like activity of 20S proteasome in human imatinib-resistant SUP-B15 cells at 4 nM to 25 uM using Z-LRR-aminoluciferin as substrate after 2 hrs by proteasome-Glo assay; assay type: cell-based
[13] = target: T2, Proteasome Macropain subunit MB1; experiment: Inhibition of chymotrypsin-like activity of 20S proteasome in imatinib-resistant human SUP-B15 cells using Suc-LLVY aminoluciferin as substrate after 2 hrs by proteasome-Glo assay; assay type: cell-based
[14] = target: Proteasome Macropain subunit (Homo sapiens) (UniProt P49721); experiment: Inhibition of trypsin-like activity of 20S proteasome in human SEM cells at 4 nM to 25 uM using Z-LRR-aminoluciferin as substrate after 2 hrs by proteasome-Glo assay; assay type: cell-based

Sequence of Proteasome Macropain subunit (Homo sapiens) (P49721 whole entry): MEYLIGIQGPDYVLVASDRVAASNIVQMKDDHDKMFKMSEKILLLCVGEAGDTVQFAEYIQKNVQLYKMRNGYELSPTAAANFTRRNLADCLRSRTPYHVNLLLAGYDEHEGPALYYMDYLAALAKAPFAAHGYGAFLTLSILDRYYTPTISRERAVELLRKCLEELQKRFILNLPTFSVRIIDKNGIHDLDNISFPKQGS
Sequence of Histone deacetylase 2 (Q92769 whole entry): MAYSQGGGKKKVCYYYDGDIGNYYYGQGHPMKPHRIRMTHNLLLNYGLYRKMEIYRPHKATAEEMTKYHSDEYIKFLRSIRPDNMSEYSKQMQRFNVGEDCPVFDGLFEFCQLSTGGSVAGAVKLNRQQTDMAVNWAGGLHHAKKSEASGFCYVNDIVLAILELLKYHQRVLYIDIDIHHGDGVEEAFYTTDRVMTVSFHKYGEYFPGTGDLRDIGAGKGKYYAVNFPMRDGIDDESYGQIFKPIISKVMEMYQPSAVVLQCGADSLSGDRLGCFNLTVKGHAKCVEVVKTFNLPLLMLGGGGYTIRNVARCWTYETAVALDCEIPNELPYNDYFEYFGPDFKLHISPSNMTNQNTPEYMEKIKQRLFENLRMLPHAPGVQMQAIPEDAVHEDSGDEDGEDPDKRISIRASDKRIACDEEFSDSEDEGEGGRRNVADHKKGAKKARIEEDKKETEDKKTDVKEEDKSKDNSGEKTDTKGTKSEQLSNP

IC50 (Histone deacetylase 2): 18 µM | inhibition [7]: Active | IC50 [10]: 0.394 µM | IC50 [11]: 0.27 µM | inhibition [12]: inactive | IC50 [13]: 0.82 µM | inhibition [14]: inactive
Structure (SMILES): C[C@H](NC(=O)[C@H](CC(=O)NCC(C)(C)C)NC(=O)c1ccc(C(=O)NO)cc1)C(=O)NCc1ccccc1
IC50 [1]: 1.51 µM | inhibition (SUP-B15 [2]): Active | inhibition (SEM cells [3]): Active | Activity (SEM cells [4]): Active | IC50 (SUP-B15 [5]): 1.83 µM | IC50 [6]: 2.06 µM | IC50 [8]: 1.84 µM | inhibition (SEM cells [9]): Active
